From PubChem
Mdm2-MdmX inh – inhibitors of human Mdm2/MdmX interaction; SaOS-2 split-luciferase Mdm2/MdmX complementation, luminescence; hit rate 3% among 330,000; inhibition, % at 8 µM; O15151+Q00987;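 active = inhibition of at least 50% at 8 µM in the primary screen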
Target sequence (O15151 whole entry, looked up): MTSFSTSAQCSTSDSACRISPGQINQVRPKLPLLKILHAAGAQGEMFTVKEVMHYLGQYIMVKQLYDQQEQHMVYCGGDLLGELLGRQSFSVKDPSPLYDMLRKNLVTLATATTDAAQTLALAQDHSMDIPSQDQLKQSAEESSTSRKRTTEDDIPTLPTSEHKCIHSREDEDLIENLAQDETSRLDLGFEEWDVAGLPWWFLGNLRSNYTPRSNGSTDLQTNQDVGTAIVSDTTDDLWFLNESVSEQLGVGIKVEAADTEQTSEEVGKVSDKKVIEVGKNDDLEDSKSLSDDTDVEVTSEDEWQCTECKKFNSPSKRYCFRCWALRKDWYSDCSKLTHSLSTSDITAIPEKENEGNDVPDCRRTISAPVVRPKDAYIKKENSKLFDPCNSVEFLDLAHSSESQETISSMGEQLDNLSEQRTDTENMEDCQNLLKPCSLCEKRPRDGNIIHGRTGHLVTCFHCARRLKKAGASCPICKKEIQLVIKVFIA
Target sequence (Q00987 whole entry, looked up): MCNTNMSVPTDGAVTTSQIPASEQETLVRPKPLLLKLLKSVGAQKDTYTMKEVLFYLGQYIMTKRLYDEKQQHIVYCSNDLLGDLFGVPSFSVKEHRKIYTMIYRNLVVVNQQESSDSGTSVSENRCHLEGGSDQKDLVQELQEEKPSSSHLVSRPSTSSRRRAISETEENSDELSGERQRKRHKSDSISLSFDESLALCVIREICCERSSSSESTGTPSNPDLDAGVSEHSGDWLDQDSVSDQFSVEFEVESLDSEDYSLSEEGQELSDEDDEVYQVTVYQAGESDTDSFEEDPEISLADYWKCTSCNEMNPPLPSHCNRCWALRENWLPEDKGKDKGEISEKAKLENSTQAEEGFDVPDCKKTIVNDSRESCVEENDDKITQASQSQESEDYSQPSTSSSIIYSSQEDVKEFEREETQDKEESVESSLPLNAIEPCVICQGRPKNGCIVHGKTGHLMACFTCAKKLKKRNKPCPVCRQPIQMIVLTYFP
XBP1 UPR activ – activators of adaptive arm of unfolded protein response (XBP1); CHO-XBP1 luciferase reporter, IRE1-XBP1 UPR activation, luminescence; percent of tunicamycin response, DMSO as zero; activation, % at 20 µM; hit rate 0.33% among 330,000; AID 463104;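 active = versus positive control, 20 µM dose yields 30% or more activation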;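 also: 100% = tunicamycin at 10 µg/mL and 0% = DMSO only wells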
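assay system = CHO-XBP1 luciferase reporter cells | amount = 1000 cells/well | buffer or medium = F12 plus 10% FBS | compound dosing = single point, 20 µM final compound, 1% DMSO | incubation = 16-18 h cell attachment at 37 °C, then 6 h compound exposure | detection = Steady-Glo luminescence read | controls = tunicamycin 10 µg/mL and vehicle-only wells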
Exocytosis inh – lytic granule exocytosis inhibition. TALL-104 LAMP-1 surface exposure, flow cytometry; cells stimulated with thapsigargin and PMA. hit rate 0.66% among 360,000. inhibition, % at 10 µM;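 active = inhibition above about 55%, limit read from the data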
CHOP UPR activ – apoptotic UPR (CHOP) activation; AID 449763; CHO-CHOP luciferase reporter, luminescence; percent of tunicamycin response over DMSO baseline; hit rate 0.34% among 330,000; activation, % at 10 µM;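 active = at 10 µM dose, activation of 40% or more, normalized to positive control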;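 also: 100% = tunicamycin at 10 µg/mL and 0% = DMSO alone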
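Assay system: CHO cells with stable CHOP pathway luciferase reporter; Buffer or medium: F12 plus 10% serum; Times: 16-18 h cell attachment, then 6 h compound exposure, 37 °C; Signal: luciferase luminescence; Read-out basis: percent activation relative to tunicamycin control; Control set: tunicamycin high control, DMSO low control.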
ABHD5-PLIN5 inh – inhibitors of human ABHD5-perilipin-5 interaction; hit rate 0.78% among 360,000; inhibition, % at 4 µM; Split G. princeps luciferase complementation, luminescence, 4 h;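 active = inhibition above the mean inhibition across every tested compound plus 3 SD, cut at about 22% in these data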;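 also: 0% = DMSO only wells and the 100% control is not disclosed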
Mdm2 MdmX conf – confirmation of human Mdm2/MdmX interaction inhibitors | shares compounds with Mdm2-MdmX inh | hit rate 55% among 10,000 | Mdm2-MdmX binding, luminescent assay | AID 489028 | inhibition, % at 8 µM; in the data active = inhibition above about 40%
FLuc counter – full-length luciferase inhibition in Mdm2/MdmX counter-screen | hit rate 77% among 6,200 | shares compounds with Mdm2-MdmX inh | inhibition, % at 8 µM | SaOS-2 full-length luciferase counterscreen, luminescence;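 active = mean inhibition at 8 µM reaching about 37%, which flags the compound as non-specific, limit read from the data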;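 also: p53-null SaOS-2 cells with luciferase driven by a doxycycline-inducible promoter; compound on cells about two nights before reading with doxycycline added after day one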
An asterisk follows results filed as active; . = no result given. Sampled rows, rich in hits. Any-hit rate of the full collection: about 4%.

SMILES	Mdm2-MdmX inh	XBP1 UPR activ	Exocytosis inh	CHOP UPR activ	ABHD5-PLIN5 inh	Mdm2 MdmX conf	others
CC1CCCN(CCCOc2ccc(Br)cc2Cl)C1 (stereo not given)	-5	2	1	3	15	.
CCN1CCN(C(=O)/C=C/c2ccc(C(C)C)cc2)CC1	9	1	-1	-2	9	.
CN1C(=O)[C@@H]2[C@H](C1=O)[C@@H]1C(=O)Nc3ccccc3C(=O)N1[C@@H]2c1ccc(F)cc1	7	3	-8	-3	-5	.
Cc1ccc(S(=O)(=O)Nc2ccc(-c3nc4ccc(C)cc4s3)cc2)cc1	12	-1	2	6	-6	.
COc1ccc(C2c3c(ncn(CCCO)c3=N)Oc3ccc4ccccc4c32)cc1 (stereo not given)	81*	3	50	1	0	70*	FLuc counter=57*
O=c1c2ccccc2nnn1CSc1nnc(-c2cccs2)n1Cc1ccccc1	61*	1	0	0	8	49*	FLuc counter=72*
Cc1ccc(C(=O)O/N=C(\N)Cc2cccs2)c(Cl)c1	100*	-1	-5	3	4	24
O=C(COc1ccc([N+](=O)[O-])cc1)Nc1nc(-c2ccccn2)cs1	76*	-2	2	3	1	81*	FLuc counter=36
COc1cccc(NC(=O)CC2Oc3ccccc3NC2=O)c1 (stereo not given)	10	0	-8	3	8	.
O=C1CCCCC1Sc1nnc(-c2ccc3c(c2)OCO3)o1 (stereo not given)	73*	-10	-6	-8	-11	69*	FLuc counter=90*
O=C(Nc1ccccc1N1CCN(C(=O)c2ccc(Cl)cc2)CC1)c1ccc([N+](=O)[O-])o1	55*	-4	25	7	8	33
CCOC(=O)Nc1ccc2c(c1)OCO2	-58	3	-3	3	2	.
Cc1ccc(S(=O)(=O)c2c(C)nn(C(C)(C)C)c2OC(=O)c2ccco2)cc1	9	-4	5	3	-2	.
O=C(Cn1c2ccccc2c2nc3n(c(=O)c21)CCS3)N1CCCC1	6	-2	0	0	-8	.
CCCCSc1nc(SCC(=O)NCc2ccco2)c2c3c(sc2n1)COC(C)(CC)C3 (stereo not given)	7	1	5	-1	11	.
O=c1cc(CO)oc(CN2CCCC2)c1O	29	-4	-3	0	-2	.
S=C1NC2=C(CCCC2=C2SCCS2)C(c2ccccc2)N1 (stereo not given)	65*	3	-3	0	-11	23
O=C(N/N=C/c1ccccc1)c1[nH]c2ccc(Br)cc2c1-c1ccccc1	63*	14	3	1	-9	67*	FLuc counter=83*
CCOc1ccc2nc(N/C(N)=N/C(=S)Nc3ccc(OC)cc3)nc(C)c2c1	28	3	0	1	-13	.
Cc1onc(-c2c(Cl)cccc2Cl)c1C(=O)NC(=S)Nc1sc2c(c1C(N)=O)CCC(C)C2 (stereo not given)	36	-4	10	4	4	.
O=C(/C=C/c1ccccc1)Nc1cc(C(=O)O)cc(C(=O)O)c1	10	-1	8	-2	2	.
O=C(Nc1cccnc1Cl)c1cc(-c2ccc(Cl)cc2)on1	54*	22	3	16	2	-2
N=c1n(CCN2CCCCC2)c2ccccc2n1CC(O)c1cccc(Br)c1 (stereo not given)	98*	-2	36	2	11	78*	FLuc counter=34
O=C(Nc1ccc2nsnc2c1)N1CCCCC1	1	-1	-5	1	-7	.
O=c1[nH]c(CN2CCN(c3ccccc3)CC2)nc2scc(-c3ccccc3)c12	72*	-2	2	-1	-4	73*	FLuc counter=54*
COc1ccc(CN(C)C(=O)c2cc(-c3ccc(OC)c(OC)c3)nc3ccccc23)c(OC)c1	57*	-2	-13	-1	1	46*	FLuc counter=101*
Cn1c(=O)c(NCCO)c2c3c(cccc31)C(=O)c1ccccc1-2	-3	-1	-1	-3	7	.
